In ChEMBL document CHEMBL3259692, “Inhibition of biofilm formation by conformationally constrained indole-based analogues of the marine alkaloid oroidin” (2014):
Activity calls are given as the source filed them. The rule behind the calls is not given here.

Legend:
Staphylococcus aureus [1] = experiment: Antimicrobial activity against methicillin-resistant Staphylococcus aureus 25762 assessed as biofilm formation at 100 uM after 48 hrs by crystal violet staining-based spectrophotometry relative to control; format: functional
Streptococcus mutans [2] = experiment: Antimicrobial activity against Streptococcus mutans 240 assessed as biofilm formation at 100 uM after 48 hrs by crystal violet staining-based spectrophotometry relative to control; format: functional
How it was run: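 Single-concentration screen in a modified biofilm-formation assay. Compound at 100 µM. Biofilm formed is expressed as a percentage of the negative control. Values are the mean of three independent experiments.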

Pseudomonas aeruginosa = experiment: Antimicrobial activity against Pseudomonas aeruginosa 6121 assessed as inhibition of biofilm formation after 24 hrs by crystal violet staining-based spectrophotometry; format: functional, organism-based
Streptococcus mutans [3] = experiment: Antimicrobial activity against Streptococcus mutans 240 assessed as inhibition of biofilm formation after 48 hrs by crystal violet staining-based spectrophotometry; format: functional
Staphylococcus aureus [4] = experiment: Antimicrobial activity against methicillin-resistant Staphylococcus aureus 25762 assessed as inhibition of biofilm formation after 48 hrs by crystal violet staining-based spectrophotometry; format: functional

| SMILES | Activity (Staphylococcus aureus [1]) | Activity (Streptococcus mutans [2]) | inhibition (Pseudomonas aeruginosa) | MBIC50 (Streptococcus mutans [3]) [µM] | MBIC50 (Staphylococcus aureus [4]) [µM] |
| --- | --- | --- | --- | --- | --- |
| Cl.Nc1nc(-c2cccc(NC(=O)c3cc4cc(F)ccc4[nH]3)c2)c[nH]1 | inactive | 8.7% | inactive | – | – |
| Nc1nc(/C=C/CNC(=O)c2cc3ccccc3[nH]2)c[nH]1 | inactive | inactive | inactive | – | – |
| Cl.Nc1nc(-c2ccc(NC(=O)c3cc4ccccc4[nH]3)cc2)c[nH]1 | 11.1% | 8.1% | inactive | 60 | 90 |
| CC(C)(C)OC(=O)n1cc(-c2cccc(NC(=O)c3cc4cc(O)ccc4[nH]3)c2)nc1N | inactive | 57.6% | inactive | – | – |
| Cl.Nc1nc(-c2ccc(NC(=O)c3cc4cc(F)ccc4[nH]3)cc2)c[nH]1 | 10.9% | 3.9% | inactive | 50 | 60 |
| Cl.Nc1nc(-c2ccc(NC(=O)c3cc4cc(Cl)ccc4[nH]3)cc2)c[nH]1 | inactive | 38.2% | inactive | – | – |
| Cl.Nc1nc(-c2cccc(NC(=O)c3cc4ccccc4[nH]3)c2)c[nH]1 | 13.9% | 14.2% | inactive | – | – |
| CC(C)(C)OC(=O)n1cc(-c2cccc(NC(=O)c3cc4ccccc4[nH]3)c2)nc1N | inactive | 30.6% | inactive | – | – |
| Cl.Nc1nc(-c2cccc(NC(=O)c3c[nH]c4ccccc34)c2)c[nH]1 | inactive | 23.9% | inactive | – | – |
| Cl.Nc1nc(-c2cccc(NC(=O)c3cc4cc(O)ccc4[nH]3)c2)c[nH]1 | inactive | 53.4% | inactive | – | – |
| COc1ccc2[nH]c(C(=O)Nc3cccc(-c4c[nH]c(N)n4)c3)cc2c1.Cl | inactive | 10.5% | inactive | – | – |
| Cl.Nc1nc(-c2cccc(NC(=O)c3cc4cc([N+](=O)[O-])ccc4[nH]3)c2)c[nH]1 | inactive | 33.3% | inactive | – | – |
| Nc1ccc2[nH]c(C(=O)Nc3cccc(-c4c[nH]c(N)n4)c3)cc2c1 | inactive | inactive | inactive | – | – |
| Cl.Nc1nc(-c2cccc(NC(=O)c3cc4cc(OCc5ccccc5)ccc4[nH]3)c2)c[nH]1 | 31.4% | 8.2% | inactive | – | – |
| CC(C)(C)OC(=O)n1cc(-c2cccc(NC(=O)c3cc4cc(OC(F)(F)F)ccc4[nH]3)c2)nc1N | inactive | inactive | inactive | – | – |
| CC(C)(C)OC(=O)n1cc(-c2cccc(NC(=O)c3cc4cc(N)ccc4[nH]3)c2)nc1N | inactive | inactive | inactive | – | – |
| Cl.Nc1nc(-c2cccc(NC(=O)c3cc4cc(Cl)ccc4[nH]3)c2)c[nH]1 | 44% | 6.8% | inactive | – | – |
| Nc1nc(/C=C/CNC(=O)c2cc3cc(F)ccc3[nH]2)c[nH]1 | 8.1% | 18.7% | inactive | 60 | 60 |
| CNc1nc(-c2cccc(NC(=O)c3cc4ccccc4[nH]3)c2)c[nH]1.Cl | 19.1% | 8.8% | inactive | 80 | 70 |
| Cl.Nc1nc(-c2cccc(NC(=O)c3cc4sccc4[nH]3)c2)c[nH]1 | 23% | 10.1% | inactive | 60 | 90 |
| Nc1ncc(/C=C/CNC(=O)c2cc(Br)c(Br)[nH]2)[nH]1 [OROIDIN] | inactive | 18% | – | – | – |
